The species entered for assay [1] is Rattus norvegicus. Kind of assay: In vitro for uterotonic activity in the absence of Mg2+ ion by Munsick method. The assay is classed as functional.
The species entered for assay [2] is Rattus norvegicus. Kind of assay: In vitro for uterotonic activity in the presence of Mg2+ ion by Munsick method. Format: functional. Put shortly: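 Isolated uterus bath contains 0.5 mM Mg2+.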
Assay [3] concerns Rattus norvegicus. Kind of assay: Evaluation of antidiuretic activity against ethanol-anesthetized rats. The assay is classed as functional, Urine. The essentials:
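Rats water-loaded before assay, under ethanol anesthesia.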

Assay [4] is filed under the species Rattus norvegicus. Kind of assay: Evaluation of milk ejecting activity. The assay is classed as functional.
The nature of assay [5]: Ratio of Oxytocin to Pressor activity. The assay is classed as functional.
The species named for assay [6] is Rattus norvegicus. The assay can be described thus: Evaluation of vasopressor activity. The assay is classed as functional.
The nature of assay [7]: Ratio of Oxytocin to Antidiuretic activity. Format: functional, Urine.

Molecules are shown by their SMILES.

In the case of `CC[C@H](C)[C@@H]1NC(=O)[C@H](Cc2ccc(O)cc2)NC(=O)[C@@H](N)CSSC[C@@H](C(=O)N2CCC[C@H]2C(=O)N[C@@H](CC(C)C)C(=O)NCC(N)=O)NC(=O)[C@H](CC(N)=O)NC(=O)[C@H](CCC(N)=O)NC1=O` [OXYTOCIN], the Activity amounted to 520 U mg-1 in the assay filed under Rattus norvegicus [1], 486 U mg-1 in the assay filed under Rattus norvegicus [2], 4 U mg-1 with Rattus norvegicus [3] and 474 U mg-1 in the assay listed under Rattus norvegicus [4]. The Ratio in assay [5] came to 120.

In the case of `CC[C@H](C)[C@@H]1NC(=O)[C@@H](Cc2ccc(O)cc2)NC(=O)[C@H](N)CSSC[C@@H](C(=O)N(C)CC(=O)N[C@@H](CC(C)C)C(=O)NCC(N)=O)NC(=O)[C@H](CC(N)=O)NC(=O)[C@@H](CCC(N)=O)NC1=O`, the Ratio in assay [5] was above 1310.

Turning to `CC[C@H](C)[C@@H]1NC(=O)[C@H](Cc2ccc(O)cc2)NC(=O)[C@@H](N)CSSC[C@@H](C(=O)N(C)CC(=O)N[C@@H](CC(C)C)C(=O)NCC(N)=O)NC(=O)[C@H](CC(N)=O)NC(=O)[C@H]([C@@H](C)O)NC1=O`, the Activity is recorded as 1173 U mg-1 in the assay filed under Rattus norvegicus [1]; 1561 U mg-1 in the assay filed under Rattus norvegicus [2]; 0.037 U mg-1 in the assay on Rattus norvegicus [3]; 731 U mg-1 in the assay listed under Rattus norvegicus [4]; below 0.5 U mg-1 in the assay filed under Rattus norvegicus [6]. In addition, in assay [7], the Ratio worked out at 31700.

On to `CC[C@H](C)[C@@H]1NC(=O)[C@@H](Cc2ccc(O)cc2)NC(=O)[C@H](N)CSSC[C@@H](C(=O)N(C)CC(=O)N[C@@H](CC(C)C)C(=O)NCC(N)=O)NC(=O)[C@H](CC(N)=O)NC(=O)[C@@H]([C@H](C)O)NC1=O`, for which, in assay [5], the Ratio was above 2350.

For `CC[C@H](C)[C@@H]1NC(=O)[C@H](Cc2ccc(O)cc2)NC(=O)[C@@H](N)CSSC[C@@H](C(=O)N(C)[C@@H](C)C(=O)N[C@@H](CC(C)C)C(=O)NCC(N)=O)NC(=O)[C@H](CC(N)=O)NC(=O)[C@H]([C@@H](C)O)NC1=O`, the Activity was 115 U mg-1 in the assay filed under Rattus norvegicus [1]; 219 U mg-1 in the assay filed under Rattus norvegicus [2]; 0.047 U mg-1 with Rattus norvegicus [3]; 243 U mg-1 in the assay filed under Rattus norvegicus [4]; below 0.6 U mg-1 in the assay filed under Rattus norvegicus [6]. In addition, in assay [7], the Ratio turned out to be 2450.

Take `CC[C@H](C)[C@@H]1NC(=O)[C@@H](Cc2ccc(O)cc2)NC(=O)[C@H](N)CSSC[C@@H](C(=O)N(C)[C@H](C)C(=O)N[C@@H](CC(C)C)C(=O)NCC(N)=O)NC(=O)[C@H](CC(N)=O)NC(=O)[C@@H](CCC(N)=O)NC1=O`: in assay [5], the Ratio was above 177.

Turning to `CC[C@H](C)[C@@H]1NC(=O)[C@@H](Cc2ccc(O)cc2)NC(=O)[C@H](N)CSSC[C@@H](C(=O)N(C)[C@H](C)C(=O)N[C@@H](CC(C)C)C(=O)NCC(N)=O)NC(=O)[C@H](CC(N)=O)NC(=O)[C@@H]([C@H](C)O)NC1=O`, the Ratio in assay [5] was above 192.

`CC[C@H](C)[C@@H]1NC(=O)[C@H](Cc2ccc(O)cc2)NC(=O)[C@@H](N)CSSC[C@@H](C(=O)N(C)CC(=O)N[C@@H](CC(C)C)C(=O)NCC(N)=O)NC(=O)[C@H](CC(N)=O)NC(=O)[C@H](CCC(N)=O)NC1=O`: the Activity in the assay listed under Rattus norvegicus [1] was 459 U mg-1; in the assay filed under Rattus norvegicus [2], 609 U mg-1; in the assay with Rattus norvegicus [3] it was 0.18 U mg-1; in the assay filed under Rattus norvegicus [4] it was 564 U mg-1; in the assay listed under Rattus norvegicus [6] it was below 0.35 U mg-1. In addition, the Ratio in assay [7] came out at 2550.

On to `CC[C@H](C)[C@@H]1NC(=O)[C@@H](Cc2ccc(O)cc2)NC(=O)[C@H](N)CSSC[C@@H](C(=O)N2CCC[C@@H]2C(=O)N[C@@H](CC(C)C)C(=O)NCC(N)=O)NC(=O)[C@H](CC(N)=O)NC(=O)[C@@H]([C@H](C)O)NC1=O`, for which the Ratio in assay [5] was 2150.

In the case of `CC[C@H](C)[C@@H]1NC(=O)[C@H](Cc2ccc(O)cc2)NC(=O)[C@@H](N)CSSC[C@@H](C(=O)N2CCC[C@H]2C(=O)N[C@@H](CC(C)C)C(=O)NCC(N)=O)NC(=O)[C@H](CC(N)=O)NC(=O)[C@H]([C@@H](C)O)NC1=O`, the Activity in the assay listed under Rattus norvegicus [1] amounted to 923 U mg-1; in the assay listed under Rattus norvegicus [2] it was 719 U mg-1; in the assay with Rattus norvegicus [3], 1.8 U mg-1; in the assay filed under Rattus norvegicus [4] it was 543 U mg-1; in the assay listed under Rattus norvegicus [6], 0.43 U mg-1. Further, the Ratio in assay [7] came to 510.

Turning to `CC[C@H](C)[C@@H]1NC(=O)[C@H](Cc2ccc(O)cc2)NC(=O)[C@@H](N)CSSC[C@@H](C(=O)N(C)[C@@H](C)C(=O)N[C@@H](CC(C)C)C(=O)NCC(N)=O)NC(=O)[C@H](CC(N)=O)NC(=O)[C@H](CCC(N)=O)NC1=O`, the Activity in the assay listed under Rattus norvegicus [1] is 62 U mg-1; in the assay listed under Rattus norvegicus [2], 184 U mg-1; in the assay on Rattus norvegicus [3], 0.12 U mg-1; in the assay filed under Rattus norvegicus [4], 402 U mg-1; in the assay listed under Rattus norvegicus [6] it was below 0.35 U mg-1. The Ratio in assay [7] is 516.
